Experimental data from ChEMBL document CHEMBL1122046, “Quaternary heterocyclylamino beta-lactams: a generic alternative to the classical acylamino side chain” (1982).
Values after ≈ are worked out from the molar mass of the structure shown.

Tested on: Escherichia coli
Test: MIC against aerobic organism Escherichia coli strain 2891
Assay type: functional
Settings: Escherichia coli; read-out: MIC
In short: (§1)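 Agar-dilution MIC in µg/mL against aerobic bacterial strains on tryptocase soy agar, with inoculum applied as spots. Most series used 10^5 cfu per spot, and a later series used 10^4 cfu per spot. In some tables, footnoted strains were instead tested on Mueller-Hinton or nutrient agar. β-Lactamase-producing strains are flagged.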

Row | MIC | SMILES
1 | 1 µg/mL (≈ 1.99 µM) | CCOC(=S)SCC1=C(C(=O)[O-])N2C(=O)[C@@H](Nc3cc[n+](Cc4ccccc4)cc3)[C@H]2SC1
2 | > 128 µg/mL | CC(=O)OCC1=C(C(=O)[O-])N2C(=O)[C@@H](Nc3cc[n+](C)cc3)[C@H]2SC1
3 | 2 µg/mL (≈ 4.41 µM) | Cn1nnnc1SCC1=C(C(=O)[O-])N2C(=O)C(Nc3ccc(Cl)c[n+]3C)C2SC1 (stereo not given)

Tested on: Klebsiella aerogenes
Test: Minimum inhibitory concentration against aerobic organism Enterobacter aerogenes strain 2828
Assay type: functional
Settings: not given
In short: as §1

Row | MIC | SMILES
4 | > 128 µg/mL | CCOC(=S)SCC1=C(C(=O)[O-])N2C(=O)[C@@H](Nc3cc[n+](Cc4ccccc4)cc3)[C@H]2SC1

Tested on: Klebsiella aerogenes
Test: Minimum inhibitory concentration against aerobic organism Enterobacter aerogenes strain 2906
Assay type: functional
Settings: Klebsiella aerogenes; read-out: MIC
In short: as §1

Row | MIC | SMILES
5 | > 128 µg/mL | CC(=O)OCC1=C(C(=O)[O-])N2C(=O)[C@@H](Nc3cc[n+](C)cc3)[C@H]2SC1
6 | > 128 µg/mL | Cn1nnnc1SCC1=C(C(=O)[O-])N2C(=O)C(Nc3ccc(Cl)c[n+]3C)C2SC1 (stereo not given)

Tested on: Enterobacter cloacae
Test: Minimum inhibitory concentration against aerobic organism Enterobacter cloacae strain 2646
Assay type: functional
Settings: Enterobacter cloacae; read-out: MIC
In short: as §1

Row | MIC | SMILES
7 | 4 µg/mL (≈ 7.97 µM) | CCOC(=S)SCC1=C(C(=O)[O-])N2C(=O)[C@@H](Nc3cc[n+](Cc4ccccc4)cc3)[C@H]2SC1
8 | > 128 µg/mL | CC(=O)OCC1=C(C(=O)[O-])N2C(=O)[C@@H](Nc3cc[n+](C)cc3)[C@H]2SC1
9 | > 128 µg/mL | Cn1nnnc1SCC1=C(C(=O)[O-])N2C(=O)C(Nc3ccc(Cl)c[n+]3C)C2SC1 (stereo not given)

Tested on: Klebsiella pneumoniae
Test: Minimum inhibitory concentration against aerobic organism Klebsiella pneumoniae strain 2882
Assay type: functional
Settings: Klebsiella pneumoniae; read-out: MIC
In short: as §1

Row | MIC | SMILES
10 | 32 µg/mL (≈ 88.1 µM) | CC(=O)OCC1=C(C(=O)[O-])N2C(=O)[C@@H](Nc3cc[n+](C)cc3)[C@H]2SC1
11 | 64 µg/mL (≈ 141 µM) | Cn1nnnc1SCC1=C(C(=O)[O-])N2C(=O)C(Nc3ccc(Cl)c[n+]3C)C2SC1 (stereo not given)

Tested on: Klebsiella pneumoniae
Test: Minimum inhibitory concentration against aerobic organism Klebsiella pneumoniae strain 4005
Assay type: functional
Settings: not given
In short: as §1

Row | MIC | SMILES
12 | > 128 µg/mL | CCOC(=S)SCC1=C(C(=O)[O-])N2C(=O)[C@@H](Nc3cc[n+](Cc4ccccc4)cc3)[C@H]2SC1

Tested on: Morganella morganii
Test: Minimum inhibitory concentration against aerobic organism Morganella morganii strain 2833
Assay type: functional
Settings: Morganella morganii; read-out: MIC
In short: as §1

Row | MIC | SMILES
13 | > 128 µg/mL | CCOC(=S)SCC1=C(C(=O)[O-])N2C(=O)[C@@H](Nc3cc[n+](Cc4ccccc4)cc3)[C@H]2SC1
14 | > 128 µg/mL | CC(=O)OCC1=C(C(=O)[O-])N2C(=O)[C@@H](Nc3cc[n+](C)cc3)[C@H]2SC1
15 | > 128 µg/mL | Cn1nnnc1SCC1=C(C(=O)[O-])N2C(=O)C(Nc3ccc(Cl)c[n+]3C)C2SC1 (stereo not given)

Tested on: Pseudomonas aeruginosa
Test: Minimum inhibitory concentration against aerobic organism Pseudomonas aeruginosa strain 2835
Assay type: functional
Settings: not given
In short: as §1

Row | MIC | SMILES
16 | > 128 µg/mL | CCOC(=S)SCC1=C(C(=O)[O-])N2C(=O)[C@@H](Nc3cc[n+](Cc4ccccc4)cc3)[C@H]2SC1
17 | > 128 µg/mL | CC(=O)OCC1=C(C(=O)[O-])N2C(=O)[C@@H](Nc3cc[n+](C)cc3)[C@H]2SC1
18 | > 128 µg/mL | Cn1nnnc1SCC1=C(C(=O)[O-])N2C(=O)C(Nc3ccc(Cl)c[n+]3C)C2SC1 (stereo not given)

Tested on: Proteus mirabilis
Test: Minimum inhibitory concentration against aerobic organism Proteus mirabilis strain 2830
Assay type: functional
Settings: Proteus mirabilis; read-out: MIC
In short: as §1

Row | MIC | SMILES
19 | > 128 µg/mL | CCOC(=S)SCC1=C(C(=O)[O-])N2C(=O)[C@@H](Nc3cc[n+](Cc4ccccc4)cc3)[C@H]2SC1
20 | > 128 µg/mL | CC(=O)OCC1=C(C(=O)[O-])N2C(=O)[C@@H](Nc3cc[n+](C)cc3)[C@H]2SC1
21 | > 128 µg/mL | Cn1nnnc1SCC1=C(C(=O)[O-])N2C(=O)C(Nc3ccc(Cl)c[n+]3C)C2SC1 (stereo not given)

Tested on: Proteus vulgaris
Test: Minimum inhibitory concentration against aerobic organism Proteus vulgaris strain 2829
Assay type: functional
Settings: Proteus vulgaris; read-out: MIC
In short: as §1

Row | MIC | SMILES
22 | 8 µg/mL (≈ 15.9 µM) | CCOC(=S)SCC1=C(C(=O)[O-])N2C(=O)[C@@H](Nc3cc[n+](Cc4ccccc4)cc3)[C@H]2SC1
23 | < 0.5 µg/mL | CC(=O)OCC1=C(C(=O)[O-])N2C(=O)[C@@H](Nc3cc[n+](C)cc3)[C@H]2SC1
24 | 1 µg/mL (≈ 2.2 µM) | Cn1nnnc1SCC1=C(C(=O)[O-])N2C(=O)C(Nc3ccc(Cl)c[n+]3C)C2SC1 (stereo not given)

Tested on: not listed separately
Test: Minimum inhibitory concentration against aerobic organism Salmonella schottmuelleri strain 2837
Assay type: functional
Settings: Salmonella; read-out: MIC
In short: as §1

Row | MIC | SMILES
25 | 8 µg/mL (≈ 22 µM) | CC(=O)OCC1=C(C(=O)[O-])N2C(=O)[C@@H](Nc3cc[n+](C)cc3)[C@H]2SC1
26 | 4 µg/mL (≈ 8.81 µM) | Cn1nnnc1SCC1=C(C(=O)[O-])N2C(=O)C(Nc3ccc(Cl)c[n+]3C)C2SC1 (stereo not given)

Tested on: Serratia marcescens
Test: Minimum inhibitory concentration against aerobic organism Serratia marcescens strain 2852
Assay type: functional
Settings: Serratia marcescens; read-out: MIC
In short: as §1

Row | MIC | SMILES
27 | > 128 µg/mL | CC(=O)OCC1=C(C(=O)[O-])N2C(=O)[C@@H](Nc3cc[n+](C)cc3)[C@H]2SC1
28 | > 128 µg/mL | Cn1nnnc1SCC1=C(C(=O)[O-])N2C(=O)C(Nc3ccc(Cl)c[n+]3C)C2SC1 (stereo not given)

Tested on: Salmonella
Test: Minimum inhibitory concentration against aerobic organism Salmonella strain 3860
Assay type: functional
Settings: not given
In short: as §1

Row | MIC | SMILES
29 | 4 µg/mL (≈ 7.97 µM) | CCOC(=S)SCC1=C(C(=O)[O-])N2C(=O)[C@@H](Nc3cc[n+](Cc4ccccc4)cc3)[C@H]2SC1

Tested on: Streptococcus pyogenes
Test: Minimum inhibitory concentration against aerobic organism Streptococcus pyogenes strain 3124
Assay type: functional
Settings: Streptococcus pyogenes; read-out: MIC
In short: as §1

Row | MIC | SMILES
30 | 2 µg/mL (≈ 5.5 µM) | CC(=O)OCC1=C(C(=O)[O-])N2C(=O)[C@@H](Nc3cc[n+](C)cc3)[C@H]2SC1
31 | 32 µg/mL (≈ 70.5 µM) | Cn1nnnc1SCC1=C(C(=O)[O-])N2C(=O)C(Nc3ccc(Cl)c[n+]3C)C2SC1 (stereo not given)

Tested on: Staphylococcus aureus
Test: Minimum inhibitory concentration against aerobic organism Staphylococcus aureus strain 2865
Assay type: functional
Settings: not given
In short: as §1

Row | MIC | SMILES
32 | 1 µg/mL (≈ 1.99 µM) | CCOC(=S)SCC1=C(C(=O)[O-])N2C(=O)[C@@H](Nc3cc[n+](Cc4ccccc4)cc3)[C@H]2SC1

Tested on: Staphylococcus aureus
Test: Minimum inhibitory concentration against aerobic organism Staphylococcus aureus strain 2868
Assay type: functional
Settings: Staphylococcus aureus; read-out: MIC
In short: as §1

Row | MIC | SMILES
33 | 4 µg/mL (≈ 7.97 µM) | CCOC(=S)SCC1=C(C(=O)[O-])N2C(=O)[C@@H](Nc3cc[n+](Cc4ccccc4)cc3)[C@H]2SC1
34 | 64 µg/mL (≈ 176 µM) | CC(=O)OCC1=C(C(=O)[O-])N2C(=O)[C@@H](Nc3cc[n+](C)cc3)[C@H]2SC1
35 | > 128 µg/mL | Cn1nnnc1SCC1=C(C(=O)[O-])N2C(=O)C(Nc3ccc(Cl)c[n+]3C)C2SC1 (stereo not given)

Tested on: Enterococcus faecalis
Test: Minimum inhibitory concentration against aerobic organism Streptococcus faecalis strain 2864
Assay type: functional
Settings: not given
In short: as §1

Row | MIC | SMILES
36 | > 128 µg/mL | CCOC(=S)SCC1=C(C(=O)[O-])N2C(=O)[C@@H](Nc3cc[n+](Cc4ccccc4)cc3)[C@H]2SC1
37 | > 128 µg/mL | CC(=O)OCC1=C(C(=O)[O-])N2C(=O)[C@@H](Nc3cc[n+](C)cc3)[C@H]2SC1
38 | > 128 µg/mL | Cn1nnnc1SCC1=C(C(=O)[O-])N2C(=O)C(Nc3ccc(Cl)c[n+]3C)C2SC1 (stereo not given)

Tested on: Shigella
Test: Minimum inhibitory concentration against aerobic organism Shigella species strain 2880
Assay type: functional
Settings: Shigella; read-out: MIC
In short: as §1

Row | MIC | SMILES
39 | 64 µg/mL (≈ 176 µM) | CC(=O)OCC1=C(C(=O)[O-])N2C(=O)[C@@H](Nc3cc[n+](C)cc3)[C@H]2SC1
40 | 8 µg/mL (≈ 17.6 µM) | Cn1nnnc1SCC1=C(C(=O)[O-])N2C(=O)C(Nc3ccc(Cl)c[n+]3C)C2SC1 (stereo not given)
